Source: ChEMBL document CHEMBL4477170, “Tricyclic Acylphloroglucinols from Hypericum lanceolatum and Regioselective Synthesis of Selancins A and B” (J Nat Prod, 2016)
Active and inactive are the calls of the source. The rule behind the calls is not given here.

How the values were obtained:
HT-29 = assay: Cytotoxicity against human HT-29 cells assessed as cell growth inhibition at 10 uM by XTT assay; type: functional, cell-based
Method in brief: (§1)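 Modified XTT assay on HT-29 colon and PC-3 prostate cancer cell lines, measuring growth inhibition; isolated compounds tested up to 10 μM.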

PC-3 = assay: Cytotoxicity against human PC3 cells assessed as cell growth inhibition at 10 uM by XTT assay; type: functional, cell-based; method in brief: as §1

| Structure (SMILES) | growth inhibition (GI) (HT-29) | growth inhibition (GI) (PC-3) |
| --- | --- | --- |
| CC(C)C(=O)c1c(O)c2c(c3c1OC(C)(C)C=C3)OC(C)(C)C=C2 | inactive | inactive |
| CC(C)C(=O)c1c(O)c2c(c3c1OC(C)(C)C=C3)OC(C)(C)[C@@H](O)C2=O | inactive | inactive |
| CC[C@H](C)C(=O)c1c(O)c2c(c3c1OC(C)(C)C=C3)OC(C)(C)C=C2 | inactive | inactive |
| CC(C)=CCC/C(C)=C/COc1cc(O)c2c(c1)C(=O)c1cc(C)cc(O)c1C2=O | inactive | inactive |
| CC(C)C(=O)c1c(O)c2c(c3c1OC(C)(C)C=C3)OC(C)(C)[C@H](O)[C@@H]2O (relative stereo) | inactive | inactive |
| CC[C@H](C)C(=O)c1c(O)c2c(c3c1OC(C)(C)C(O)C3)OC(C)(C)C=C2 (stereo partly drawn) | inactive | inactive |
| CC[C@H](C)C(=O)c1c(O)c2c(c3c1OC(C)(C)C=C3)OC(C)(C)[C@@H](O)C2=O | inactive | inactive |
| CC(C)C(=O)c1c(O)c2c(c3c1OC(C)(C)C(O)C3)OC(C)(C)C=C2 (stereo not drawn) | inactive | inactive |
| CC[C@H](C)C(=O)c1c(O)c2c(c3c1OC(C)(C)C=C3)OC(C)(C)[C@H](O)C2 | inactive | inactive |
